Among the data in ChEMBL document CHEMBL4513216, “Probing the Open Global Health Chemical Diversity Library for Multistage-Active Starting Points for Next-Generation Antimalarials” (ACS Infect Dis, 2020) are cytotoxicity values, retold here.

The nature of the data set: Toxicity liver stage against HepG2, at 10uM. Type of data set: cell-based. Details: test concentration 10 uM, cell line HepG2-A16-CD81EGFP. Particulars: human, HepG2-A16-CD81EGFP cells; read-out: INHIBITION
The method in brief:
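Uninfected HepG2-A16-CD81EGFP cells, 3 × 10^3 per well, 1536-well, plated on prespotted compound at 10 μM final, parasite-free screening media added to match infected plates; puromycin 10 μM positive, DMSO 0.5% negative; run in parallel with 48 h PbLuc assay at 37 °C, 5% CO2; viability by CellTiter-Glo luminescence, normalized to controls.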
As for `CC(C)CNC(=O)N1C[C@@H]2C[C@H](C(=O)NCc3ccccc3)[C@H](C1)O2`, the cytotoxicity at 10 µM is -0.924%. The figure for `Cn1ncc2c(N3CCN(C(=O)c4ccsc4)CC3)ncnc21` is -9.27%. The figure for `CCn1cnnc1CNC(=O)N(C)Cc1cccc(OC(F)F)c1` is -3.73%; for `CCS(=O)(=O)CCNC1CCN(c2nc3ccc(Cl)cc3s2)CC1` it is 32%.

In the case of `Cc1cc(CN2CCc3nc(N4CCOCC4)nc(O)c3CC2)c(C)s1`, the cytotoxicity at 10 µM worked out at 6.3%.

For the compound `COc1c(CNCc2cccnc2N2CCOCC2)c(C)nn1C`, the cytotoxicity at 10 µM was -151%. As for `O=C(c1ccccn1)N1C[C@H]2CC[C@@H](C1)N(C(=O)CCc1ccsc1)C2`, the figure is -12.7%; as for `COCCC(=O)N1CCN(CCN(C)C)c2ncccc2C1`, -4.11%; as for `CC1Cc2cc(-c3cncn3CC(=O)NC(C)(C)C)ccc2N1C` (configuration not stated), -40.5%. As for `CCc1noc(C2CC(=O)N(CCN(C)C)C2)n1` (configuration not stated), the figure is -10.1%. Regarding `CN(Cc1cccc(OC(F)(F)F)c1)Cc1cnn(C)c1`, the cytotoxicity at 10 µM is -3.41%. Take `C[C@H](O)CNc1cc(-c2cn[nH]c2)ncn1`: the cytotoxicity at 10 µM is -15.6%. As for `COc1cccc(OC)c1-c1ccnc2cc(CC(=O)N(C)C)nn12`, the figure is -8.86%. As for `Cc1n[nH]c(C)c1CNC(=O)N1CCCC(Cc2nccn2C)C1` (configuration not stated), the figure is -19.2%. As for `CC(C)c1nn(C)c(N(C)C)c1CNCC(O)c1cccc(F)c1` (configuration not stated), the figure is -1.82%; as for `CN(C)[C@@H]1CN(C(=O)Cc2ccc(F)cc2)[C@@H]2CCCO[C@H]12`, 3.88%. On to `Cn1ccnc1CN1CCN(Cc2ccc(C#N)cc2)CC1`, for which the cytotoxicity at 10 µM was -10.3%. As for `Cc1cc(C(=O)NC2(c3ccc(Br)cc3)CC2)n(C)n1`, the figure is 56.7%; as for `CCN(C)c1ccc(CNC(=O)c2ccc(NC(N)=O)cc2)cc1F`, 7.52%; as for `CNc1ncc(CN(C)Cc2cc3n(n2)CCNC3)cn1`, -5.71%. Consider `Cc1ccccc1CN1CCC(c2nn(CCN)c3nccnc23)C1` (configuration not stated), for which the cytotoxicity at 10 µM is -24.3%. As for `COCCN1CCN(c2ncnc3nc(C)cc(C)c23)CC1`, the figure is 2.42%; as for `N#Cc1ccccc1C(=O)Nc1cccc(CN2CCC(CO)CC2)c1`, -140%. The figure for `CCSCCNc1cc(C)nc2c(C)c(C)nn12` is 5.88%; for `CN(C)S(=O)(=O)Nc1ccc(-n2nccc2C(F)(F)F)cc1` it is 5.65%; for `CC(OCC1CC1)C(=O)Nc1cccc(C(=O)Nc2ccccn2)c1` (configuration not stated) it is 2.56%. The figure for `COc1ncccc1CN1C[C@H]2CCN(c3ncccn3)C[C@H]2C1` is 2.66%. As for `COCCN1CCOCC12CCN(C(=O)c1ccncc1)CC2`, the cytotoxicity at 10 µM was -71.9%. As for `CN1CCc2[nH]cnc2C12CCN(Cc1ccc(S(C)(=O)=O)cc1)CC2`, the figure is -3.72%; as for `O=C1CCCc2occ(C(=O)N3CCCC(O)(CO)C3)c21` (configuration not stated), -10.1%. The figure for `NC1CCCc2c1cnn2-c1cc(F)cc(F)c1` (configuration not stated) is 6.54%; for `CN(C)CCN(C)C(=O)Nc1cc(F)cc(N2CCCC2)c1` it is -2.22%; for `Cc1cnn(CC2CN(CC(=O)Nc3sccc3C#N)CCO2)c1` (configuration not stated) it is -0.935%. As for `CCn1nnc(NCc2ccc(-c3ccc(Br)cc3)o2)n1`, the figure is -10.1%; as for `CC(=O)NC1CCCN(C(=O)CNc2cccc(C)c2Cl)C1` (configuration not stated), -4.69%. In the case of `Cc1cccc(NS(=O)(=O)c2cc3c(c(C(=O)O)c2)OCCO3)c1`, the cytotoxicity at 10 µM is -3.44%. As for `O=C(Nc1cnn(Cc2ccc(F)cc2Cl)c1)C1CC1`, the figure is -4.83%. As for `NCC(=O)N1CCCC1c1ccc(C(=O)NCc2ccoc2)s1` (configuration not stated), the figure is 1.68%; as for `Cc1ncc(S(C)(=O)=O)c(N2CCCN(Cc3ccccn3)CC2)n1`, 1.46%; as for `Cc1cc(N2CCN(Cc3ccc(C)o3)CC2)cc(C)n1`, -6.61%.

For the compound `Cc1ccsc1C(=O)Nc1ccc(N2CCC(O)CC2)c(C#N)c1`, the cytotoxicity at 10 µM worked out at 33.2%. The figure for `CNC(=O)CS(=O)(=O)Cc1cc(Cl)c2c(c1)OCCO2` is -4.17%; for `COc1ccc2c(c1)CC(NCc1cccc(OCC(N)=O)c1)CC2` (configuration not stated) it is -40.4%. As for `Cc1ccc2c(c1)CN(C(=O)C1CCCCC1)C(CN(C)C)CO2` (configuration not stated), the figure is 1.85%; as for `CC(NCc1ccc(-c2ccc(F)cc2)o1)c1nnc2n1CCC2` (configuration not stated), -4.21%; as for `CC(Nc1ncnc2c1NC(=O)CN2)c1ccccn1` (configuration not stated), 7.66%. The figure for `Cc1cc(C2CCN(C(=O)c3cnn(C)c3)CC2)ccn1` is -17.8%; for `Cc1noc(C)c1CN1CCN(CCN(C)C)c2ncccc2C1` it is 7.83%. With `CCCNC(=O)C(C)NC(=O)Nc1ccccc1SC(F)F` (configuration not stated), the cytotoxicity at 10 µM came to 5.09%. The figure for `CC(C)COc1cncc(N2CCCN(c3ncccn3)CC2)n1` is -2.38%; for `Cc1nccc(-c2ccccc2)c1C(=O)N1CCC2(CC(=O)NC2=O)C1` (configuration not stated) it is -2.12%. With `CCc1c(C)sc2nc3n(CC(N)=O)nc(SC)n3c(=O)c12`, the cytotoxicity at 10 µM is -0.817%.

Consider `CNc1ncc(CN(C)C(=O)CCc2[nH]nc3c2CCCC3)cn1`, for which the cytotoxicity at 10 µM was found to be 3.8%. As for `Cc1cccc(CN2CCN(C(=O)c3cnc(C)[nH]c3=O)CC2)c1`, the figure is -3.32%. `COCCCNC(=O)CN(C)C(=O)c1ccc(OC)cc1O`: the cytotoxicity at 10 µM is -10.7%. Consider `CCOCC(O)CN1CCN(C(=O)C2CCCCC2)CC1` (configuration not stated), for which the cytotoxicity at 10 µM was -21.5%.

For `CC(=O)N1CC[C@H]2CC(=O)N(CCc3c[nH]cn3)CC[C@H]2C1`, the cytotoxicity at 10 µM was -2.77%.

On to `CC(C)c1nnc(NC(=O)Cc2ccc(F)cc2)[nH]1`, for which the cytotoxicity at 10 µM was -8%. As for `CCc1nnc2n1CCN(C(=O)c1cn(-c3ccccc3)nn1)C2`, the figure is -141%; as for `CCN1CC(C(=O)NC(C)(C)CC(C)(C)C)CC1=O` (configuration not stated), -4.72%. The figure for `CN(C)CC(=O)N1CCOCC2(C1)CN(c1ccccc1)C(=O)CO2` (configuration not stated) is 0.00964%; for `CN(C)[C@@H]1CCN(c2ncc(F)cn2)[C@H]1Cc1cccnc1` it is 2.53%. Turning to `COC(=O)C1CCCCN1C(=O)c1cn(C/C=C/c2ccccc2)nn1` (configuration not stated), the cytotoxicity at 10 µM amounted to 3.98%. As for `CC1CCN(CC(=O)NC(C#N)c2cnn(-c3ccccc3)c2)CC1` (configuration not stated), the figure is 0.724%. For `Cc1ccc(C(=O)N2CCCCC2c2[nH]ncc2S(C)(=O)=O)s1` (configuration not stated), the cytotoxicity at 10 µM was -11.4%. As for `CSC(C)C(=O)N1CCC(Oc2cc(C)ccc2F)(C(=O)O)CC1` (configuration not stated), the figure is 2.88%; as for `CC(C)N1CCC(c2ccnc3c(C(=O)N4CCCC4)ncn23)CC1`, -5.49%; as for `CC(=O)N(C)C1CCCc2nc(C)sc21` (configuration not stated), -4.97%. The figure for `O=C1CCCCN1Cc1cccc(NC(=O)N2CCSCC2)c1` is -9.99%; for `Cc1cc(CN(C)C(=O)c2ccc(OC(C)C)nc2)no1` it is -15.3%. As for `Cc1nn(C)c2ncnc(N(C)CC3CCN(CC(C)C)C3)c12` (configuration not stated), the figure is -5.79%; as for `CNc1ncc(CN(C)CCN2CCCCC2)cn1`, 17.7%; as for `CC(C)(O)CN1CCN(C(=O)c2cc3ccccc3c(=O)[nH]2)CC1`, 1.52%.

Turning to `Cc1nccc(CN2CCC(c3nnsc3S(C)(=O)=O)CC2)n1`, the cytotoxicity at 10 µM was 2.86%. As for `Cc1nc(N2CCOCC2)nc2c1CCN(c1nccs1)CC2`, the figure is 7.37%; as for `N#Cc1cc(Cl)ccc1N1CCOC(C(N)=O)C1` (configuration not stated), 11.7%. As for `c1ccc(COC[C@H]2CC[C@H]3[C@H](CCN3Cc3ccco3)O2)nc1`, the figure is -144%. As for `O=C(c1ccccn1)N1C[C@H]2CC[C@@H](C1)N(C(=O)c1ccsc1)C2`, the figure is 3.88%; as for `O=C(Cc1ccccc1)N1CCOC(c2nc(-c3ncccn3)no2)C1` (configuration not stated), -22.6%; as for `Cc1[nH]/c(=N\C(=O)c2csc(NCC(C)C)n2)sc1C`, 47.4%.

With `COc1ccccc1N1CCC(N2CCOC(C(F)(F)F)C2)CC1` (configuration not stated), the cytotoxicity at 10 µM is -1.45%.

In the case of `c1ccc2c(N3CCCCC3)cnnc2c1`, the cytotoxicity at 10 µM was -5.34%.

On to `CNc1nc(C(=O)N2C[C@@H]3CCN(C)[C@@H]3C2)cs1`, for which the cytotoxicity at 10 µM was -10.8%. The figure for `O=C(Nc1cccc(OC(F)F)c1)C1CN(S(=O)(=O)C2CC2)C1` is 0.696%; for `Cn1cnc2c1C(COCC1CCOCC1)CN(c1ncccn1)C2` (configuration not stated) it is -74.1%. As for `CN(Cc1cccnc1)CC1CC12CCN(Cc1nccs1)CC2` (configuration not stated), the figure is 10.2%; as for `Cc1nc(C2CCCN2C(=O)c2cc3c(s2)CCCC3)no1` (configuration not stated), -11.2%. `CC(C)c1nc(CN(C)C(=O)CNS(=O)(=O)c2cccs2)cs1`: the cytotoxicity at 10 µM is -6.46%. As for `COc1ccc(F)c(CN(CCCn2ccnc2)Cc2ccc(C)s2)c1`, the figure is -7.14%. As for `Nc1cccnc1N1CCN(c2ccccc2)CC1`, the figure is -2.95%; as for `COCCCN1C(=O)CC[C@H]2CN(c3cnc4ccccc4n3)CC[C@H]21`, 5.77%. The figure for `CC(C)c1nc(/C=C/c2cnn(-c3ccc(Cl)cc3)c2)ncc1C(=O)O` is -6.21%; for `COc1cc(C)ccc1OCc1nc(C(=O)N2CCCC2)co1` it is -42.5%; for `Cn1nc(C(=O)NN2CCOCC2)c(Cl)c1C(F)(F)F` it is 2.99%.

On to `CCC[C@@H]1CN(Cc2ccccc2SC)C[C@H]1NC(C)=O`, for which the cytotoxicity at 10 µM was -5.73%. As for `CC(C)CN1CCC(NC(=O)c2ccc(F)cc2F)CC1`, the figure is -3.1%; as for `Cc1ccsc1CNC(=O)NC1CCCc2c1cnn2CCO` (configuration not stated), 3.33%.
